Experimental data as given in PubChem BioAssay AID493134 (Broad Institute, 2011).
“And” between values parts separate entries of the source, which are not always exact repeats. Equal values may be shown once. The source made the active and inactive calls.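 The calls were made as follows: active = growth inhibition with fitted half-maximal dose at or below ten times the top tested dose; inconclusive = flat curve with inhibition of 30 to 70%, or poor fit; inactive = the rest.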

Columns and labels:
[1] = growth inhibition of C. albicans without azole, dose response, counter-screen for antifungal drug resistance project, CaCi-2 strain, Alamar Blue, dry powder, set 7 (AID 493134); settings: C. albicans CaCi-2 growth, Alamar Blue fluorescence, 48 h
How it was run: (§1)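 System: Fluconazole-resistant clinical Candida albicans isolate CaCi-2 | Doses: Pinned test compound | Incubation: Compound exposure 48 h at 37 °C unshaken, dye 2 h room temperature | Technique: Alamar Blue fluorescence, 1:200 final, Ex 544 nm, Em 590 nm | Read-out basis: Relative yeast growth from fluorescence, loss marking intrinsic toxicity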

[2] = test system: C. albicans CaCi-2 (fluconazole-resistant clinical isolate) growth, Alamar Blue fluorescence, 48 h; assay: as above
How it was run: as §1

SMILES | activity change, negative = inhibition ([1]; at 26 µM (top of the series)) | other results
O=C(Cn1c2ccccc2c2nc3n(c(=O)c21)CCS3)N1CCCC1 | -14.3% (inactive) and -26.7% (inactive) | –
COC(=O)Cn1nc(-c2cccc(OC)c2)c2ccccc21 | -0.691% (inactive) | –
COC(=O)Cn1nc(-c2ccccc2)c2cc(F)ccc21 | -6.49% (inactive) | –
COC(=O)Cn1c2ccccc2c2nc3n(c(=O)c21)CCS3 | – | AC50 [2]: > 26 µM (inactive)
O=C(Cn1nc(-c2ccccc2)c2ccccc21)Oc1ccccc1 | 6.4% (inactive) | –
COC(=O)Cn1nc(-c2ccccc2)c2ccc(C)cc21 | 0.047% (inactive) | –
COC(=O)Cn1nc(-c2ccccc2)c2cc(OC)ccc21 | – | AC50 [2]: 20.3 µM
CC(C)(C)OC(=O)Cn1nc(-c2ccccc2)c2ccccc21 | -0.465% (inactive) | –
COC(=O)Cn1nc(-c2ccccc2)c2cc(C)ccc21 | 2.54% (inactive) | –
COC(=O)Cn1nc(-c2ccccc2)c2ccc(F)cc21 | 5.28% (inactive) | –
COC(=O)Cn1nc(-c2cncnc2)c2ccccc21 | – | activity change, negative = inhibition ([1]; at 19.5 µM (top of the series)): 7.98% (inactive)
COC(=O)Cn1nc(-c2ccc(C(F)(F)F)cc2)c2ccccc21 | 4.42% (inactive) | –
c1ccc(-c2nn(Cc3nn[nH]n3)c3ccccc23)cc1 | 9.64% (inactive) | –
COC(=O)Cn1nc(-c2ccccc2)c2ccc(C#N)cc21 | 21.8% (inactive) | –
COC(=O)Cn1nc(-c2cccc(F)c2)c2ccccc21 | 16% (inactive) | –
N#CCn1nc(-c2ccccc2)c2ccccc21 | 11% (inactive) | –
CCOC(=O)Cn1nc(-c2ccccc2)c2ccccc21 | -5.31% (inactive) | –
COC(=O)Cn1nc(-c2ccccc2)c2ccccc21 | -5.47% (inactive) | –
COC(=O)Cn1nc(-c2cccc(C)c2)c2ccccc21 | 7.2% (inactive) | –
CC(C)OC(=O)Cn1nc(-c2ccccc2)c2ccccc21 | -0.006% (inactive) | –
COC(=O)Cn1nc(-c2ccccc2)c2ccc(OC)cc21 | -26.5% (inactive) | –
COC(=O)Cn1nc(-c2ccccc2OC)c2ccccc21 | -23.3% (inactive) | –
CN(C)C(=O)Cn1nc(-c2ccccc2)c2ccccc21 | -25% (inactive) | –
COC(=O)Cn1nc(-c2ccccc2C)c2ccccc21 | -21.2% (inactive) | –
COC(=O)Cn1nc(-c2ccccc2)c2ccc(C(F)(F)F)cc21 | – | AC50 [2]: 16.4 µM
COCCn1nc(-c2ccccc2)c2ccccc21 | -0.717% (inactive) | –
